From ChEMBL document CHEMBL4680290, “Design, synthesis and biological evaluation of novel chalcone-like compounds as potent and reversible pancreatic lipase inhibitors” (Bioorg Med Chem, 2021)

Legend:
[1] = target: T1, Pancreatic triacylglycerol lipase (Sus scrofa, UniProt P00591); test: Inhibition of porcine pancreatic lipase preincubated for 10 mins followed by 4-MUO addition and measured at 60 sec interval for 40 mins by multi plate micro plate reader
T1 sequence (P00591 whole entry): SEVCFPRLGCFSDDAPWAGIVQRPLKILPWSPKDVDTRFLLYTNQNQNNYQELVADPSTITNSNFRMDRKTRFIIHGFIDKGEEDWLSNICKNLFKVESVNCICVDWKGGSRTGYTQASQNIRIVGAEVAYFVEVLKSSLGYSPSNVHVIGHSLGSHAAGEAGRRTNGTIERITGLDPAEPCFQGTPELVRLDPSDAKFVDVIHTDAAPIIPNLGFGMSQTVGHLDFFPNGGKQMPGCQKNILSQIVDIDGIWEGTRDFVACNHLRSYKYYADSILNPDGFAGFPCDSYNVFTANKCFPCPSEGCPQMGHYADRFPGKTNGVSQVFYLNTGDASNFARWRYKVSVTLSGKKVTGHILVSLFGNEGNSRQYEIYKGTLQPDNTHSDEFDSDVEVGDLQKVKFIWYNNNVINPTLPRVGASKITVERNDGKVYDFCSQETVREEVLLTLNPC
Method in brief: (§1)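 Porcine pancreatic lipase (type II) at 0.01 mg/mL final in 0.1 M citrate phosphate buffer pH 7.4 with inhibitor at various concentrations, vortexed, preincubated 10 min at 37 °C. Reaction started with 4-MUO, and fluorescence of released 4-MU read on a microplate reader. IC50 obtained by nonlinear regression; mean ± SD of triplicates.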

[2] = Inhibition of porcine pancreatic lipase type 2; set-up: species or system Sus scrofa; method in brief: as §1
[3] = Metabolic stability in human liver microsomes assessed as half life in Phase II metabolic system at 10 uM measured by LC-UV method; assay type: ADME, Microsome
Method in brief: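 Phase II system of human liver preparations, compound at 10 μM final. Remaining compound measured by UFLC-UV on an ODS column (2.1 × 150 mm, 2.2 μm) at 40 °C and 0.4 mL/min, with an acetonitrile / water (0.2% formic acid) gradient, detection at 370 nm. Half-life reported.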

[4] = Metabolic stability in human liver microsomes assessed as half life in Phase I metabolic system at 10 uM measured by LC-UV method; assay type: ADME, Microsome
Method in brief: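 Phase I incubation with human liver preparations, compound or testosterone control at 10 μM final. Remaining compound quantified by LC-UV (ODS column, 40 °C, acetonitrile/0.2% formic acid water gradient, 0.4 mL/min, detection 370 nm) to give in vitro half-life.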

[5] = Metabolic stability in artificial intestinal fluids assessed as half life at 100 uM by LC-UV method
Method in brief: (§2)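 Artificial gastric or intestinal fluid (800 μL) prewarmed 3 min at 37 °C, then compound added to 100 μM final. Aliquots taken at 0, 0.5, 1, 2 and 4 h and quenched with equal volume of ice-cold acetonitrile. Half-life derived from remaining compound.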

[6] = Metabolic stability in artificial gastrointestinal fluids assessed as half life at 100 uM by LC-UV method; method in brief: as §2
[7] = target: T1, Pancreatic triacylglycerol lipase; test: Mixed type inhibition of porcine pancreatic lipase using 4MUO as substrate by Lineweaver-Burk plot analysis
Method in brief: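 Kinetics of porcine pancreatic lipase with varied 4-MUO concentrations and increasing inhibitor doses, otherwise as in the standard assay (0.01 mg/mL enzyme, citrate phosphate pH 7.4, 37 °C, 4-MU fluorescence read-out). Inhibition mode and Ki taken from inhibition kinetic plots and Lineweaver-Burk plots, with a secondary plot of slopes. Nonlinear regression; mean ± SD of triplicates.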

Row | IC50 [1] [µM] | SMILES | other results
1 | 24.8 | COc1ccc(/C=C2\Cc3ccc(O)cc3C2=O)c(OC)c1 | –
2 | 37.1 | COc1ccc2c(c1)C(=O)/C(=C/c1ccc(O)c(OC)c1)C2 | –
3 | – | CC(C)=CCc1c(O)ccc(C(=O)/C=C/c2ccc(O)cc2)c1O [ISOBAVACHALCONE] | IC50 [2]: 3.3 µM
4 | 12.4 | COc1cc(/C=C2\Cc3ccc(N)cc3C2=O)ccc1O | –
5 | > 100 | O=C1/C(=C/c2ccc(O)cc2)Cc2ccc(O)cc21 | –
6 | > 100 | O=C1/C(=C/c2ccccc2F)Cc2ccc(O)cc21 | –
7 | – | O=C1/C(=C/c2ccccc2)Cc2ccccc21 | IC50 [2]: 22.5 µM
8 | 20.7 | COc1cc(OC)c(/C=C2\Cc3ccc(O)cc3C2=O)c(OC)c1 | –
9 | 0.58 | C=CCCCCCCCCN(CCCCCCCCC=C)c1ccc2c(c1)C(=O)/C(=C/c1ccc(O)c(OC)c1)C2 | –
10 | 6.94 | COc1cc(/C=C2\Cc3ccccc3C2=O)ccc1O | –
11 | 14.8 | O=C1/C(=C/c2cccc(Br)c2)Cc2ccc(O)cc21 | –
12 | 3.5 | COc1cc(/C=C2\Cc3ccc(N4CCCC4)cc3C2=O)ccc1O | –
13 | 2.52 | COc1cc(/C=C2\Cc3ccc(NCCC(C)CCCC(C)C)cc3C2=O)ccc1O (stereo unspecified) | –
14 | 25.1 | C=CCCCCNc1ccc2c(c1)C(=O)/C(=C/c1ccc(O)c(OC)c1)C2 | –
15 | 3.32 | COc1cc(/C=C2\Cc3ccc(N4CCCCC4)cc3C2=O)ccc1O | –
16 | 0.83 | COc1cc(/C=C2\Cc3ccc(N(CCC(C)CCCC(C)C)CCC(C)CCCC(C)C)cc3C2=O)ccc1O (stereo unspecified) | –
17 | 84.1 | C=CCCCCCCCCNc1ccc2c(c1)C(=O)/C(=C/c1ccc(O)c(OC)c1)C2 | –
18 | – | O=c1ccc2ccc(O)cc2o1 [UMBELLIFERONE] | half-life at 10 µM [3]: 0.258 h

Row | IC50 [1] [µM] | SMILES | other results
19 | 14.8 | COc1cc(/C=C2\Cc3ccc(O)cc3C2=O)cc(OC)c1OC | –
20 | 84.4 | O=C(/C=C/c1ccccc1)c1ccccc1 [CHALCONE] | –
21 | 28.9 | O=C1/C(=C/c2ccccc2Br)Cc2ccc(O)cc21 | –
22 | 2.09 | C=CCCCCN(CCCCC=C)c1ccc2c(c1)C(=O)/C(=C/c1ccc(O)c(OC)c1)C2 | –
23 | 32.7 | O=C1/C(=C/c2ccc(F)cc2)Cc2ccc(O)cc21 | –
24 | 75.4 | O=C1/C(=C/c2ccc(Cl)c(Cl)c2)Cc2ccc(O)cc21 | –
25 | – | CC(C)=CCc1c(O)ccc(C(=O)/C=C/c2ccc(O)cc2O)c1O [MORACHALCONE A] | IC50 [2]: 6.2 µM
26 | 14.9 | O=C1/C(=C/c2ccc(O)cc2)Cc2ccccc21 | –
27 | – | CC(C)=CCc1cc(C(=O)/C=C/c2ccc(O)cc2)c(O)cc1O [BROUSSOCHALCONE B] | IC50 [2]: 5.7 µM
28 | 8.61 | COc1cc(/C=C2\Cc3ccc(OC(C)C)cc3C2=O)ccc1O | –
29 | > 100 | O=C1/C(=C/c2ccccc2Cl)Cc2ccc(O)cc21 | –
30 | 0.68 | COc1cc(/C=C2\Cc3ccc(NCCCCCCCCCCCCO)cc3C2=O)ccc1O | –
31 | 0.33 | COc1cc(/C=C2\Cc3ccc(N(CCCCCCCCCCCCO)CCCCCCCCCCCCO)cc3C2=O)ccc1O | half-life at 10 µM [3]: 1.95 h; half-life at 10 µM [4]: 3.68 h; T1/2 [5]: > 4 h; T1/2 [6]: 3.89 h; Ki [7]: 0.12 µM
32 | 1.69 | CCN(CC)c1ccc2c(c1)C(=O)/C(=C/c1ccc(O)c(OC)c1)C2 | –
33 | 75.6 | O=C1/C(=C/c2ccc(Br)cc2)Cc2ccc(O)cc21 | –
34 | 35 | COc1cc(OC)c(OC)cc1/C=C1\Cc2ccc(O)cc2C1=O | –
35 | 2.54 | CCCOc1ccc2c(c1)C(=O)/C(=C/c1ccc(O)c(OC)c1)C2 | –
36 | 10.4 | COc1cc(/C=C2\Cc3ccc(O)cc3C2=O)ccc1O | –
